Experimental data as given in ChEMBL document CHEMBL1148606 (J Med Chem, 2006).

Columns and labels:
Assay type in all cases: cell-based
Adenosine receptor A3 = target: T1, Adenosine receptor A3 (Homo sapiens, UniProt P0DMS8); test: Displacement of [125I]AB-MECA from human adenosine A3 receptor transfected in CHO cells
T1 sequence (P0DMS8 whole entry): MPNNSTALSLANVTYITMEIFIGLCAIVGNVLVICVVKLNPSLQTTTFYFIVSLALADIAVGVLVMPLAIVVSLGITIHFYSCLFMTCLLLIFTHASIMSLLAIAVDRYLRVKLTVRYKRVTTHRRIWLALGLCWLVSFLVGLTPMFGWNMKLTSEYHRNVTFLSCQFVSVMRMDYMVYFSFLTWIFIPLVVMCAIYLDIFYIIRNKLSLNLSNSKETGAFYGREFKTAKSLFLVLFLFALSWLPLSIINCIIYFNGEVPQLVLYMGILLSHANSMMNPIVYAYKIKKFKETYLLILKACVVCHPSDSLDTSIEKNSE

Adenosine receptor A2a [1] = target: T2, Adenosine receptor A2a (Homo sapiens, UniProt P29274); test: Inhibition of [3H]CGS-21680 binding to human adenosine A2A receptor transfected in HEK293 cells at 10 uM
T2 sequence (P29274 whole entry): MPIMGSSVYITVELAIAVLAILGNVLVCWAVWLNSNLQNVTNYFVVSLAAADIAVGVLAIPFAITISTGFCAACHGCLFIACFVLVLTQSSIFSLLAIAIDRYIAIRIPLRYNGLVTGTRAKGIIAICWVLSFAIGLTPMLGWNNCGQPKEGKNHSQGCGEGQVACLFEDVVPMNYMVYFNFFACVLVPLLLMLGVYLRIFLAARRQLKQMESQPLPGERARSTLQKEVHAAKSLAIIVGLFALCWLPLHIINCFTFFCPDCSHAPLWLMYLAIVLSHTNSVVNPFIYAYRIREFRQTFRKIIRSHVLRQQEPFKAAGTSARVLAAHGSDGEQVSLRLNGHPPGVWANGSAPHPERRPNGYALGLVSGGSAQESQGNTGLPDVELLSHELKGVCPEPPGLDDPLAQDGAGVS

[2] = target: T3, Adenosine receptor A1 (Homo sapiens) (UniProt P30542); test: Inhibition of [3H]R-PIA binding to human adenosine A1 receptor transfected in CHO cells at 10 uM
T3 sequence (whole entry): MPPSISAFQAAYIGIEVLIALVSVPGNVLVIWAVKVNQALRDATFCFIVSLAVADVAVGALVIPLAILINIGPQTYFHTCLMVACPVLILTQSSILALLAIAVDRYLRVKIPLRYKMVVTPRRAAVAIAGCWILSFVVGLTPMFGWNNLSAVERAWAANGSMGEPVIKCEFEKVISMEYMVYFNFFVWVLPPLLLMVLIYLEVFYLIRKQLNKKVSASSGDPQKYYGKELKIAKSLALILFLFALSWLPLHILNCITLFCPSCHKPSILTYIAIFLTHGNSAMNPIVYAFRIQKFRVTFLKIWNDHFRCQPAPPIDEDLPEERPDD

Adenosine receptor A1 = target: T4, Adenosine receptor A1 (Homo sapiens, UniProt P30542); test: Displacement of [3H]R-PIA from human adenosine A1 receptor transfected in CHO cells
T4 sequence (P30542 whole entry): T3 sequence (whole entry)
How it was run: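 Membranes (40 µg/tube) from CHO cells stably expressing human A1 receptor were incubated with 2 nM [3H]R-PIA at 25 °C for 60 min in 50 mM Tris·HCl pH 7.4 containing 10 mM MgCl2. Nonspecific binding defined with 10 µM CPA. Terminated by filtration through GF/B filters.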

Adenosine receptor A2a [3] = target: T2, Adenosine receptor A2a; test: Displacement of [3H]CGS-21680 from human adenosine A2A receptor transfected in HEK293 cells
How it was run: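 Membranes (20 µg/tube) from HEK-293 cells stably expressing human A2A receptor, incubated with 15 nM [3H]CGS21680 at 25 °C for 60 min in 50 mM Tris·HCl pH 7.4 with 10 mM MgCl2. Nonspecific binding defined with 10 µM NECA. Terminated by filtration through GF/B filters.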

## CNc1nc(Cl)nc2c1ncn2[C@@H]1S[C@H](C(=O)NCCC(c2ccccc2)c2ccccc2)[C@@H](O)[C@H]1O
Adenosine receptor A3
  Ki: 415 nM
Adenosine receptor A2a [1]
  inhibition: 15%
[2]
  inhibition: 20%

## CCNC(=O)[C@H]1S[C@@H](n2cnc3c(NCc4cccc(I)c4)nc(Cl)nc32)[C@H](O)[C@@H]1O
Adenosine receptor A1
  Ki: 144 nM
Adenosine receptor A3
  Ki: 0.89 nM
Adenosine receptor A2a [3]
  Ki: 292 nM

## O=C(NCc1cccc(Cl)c1)[C@H]1S[C@@H](n2cnc3c(NCc4cccc(I)c4)nc(Cl)nc32)[C@H](O)[C@@H]1O
Adenosine receptor A1
  Ki: 1710 nM
Adenosine receptor A3
  Ki: 308 nM
Adenosine receptor A2a [1]
  inhibition: 28%

## CCNC(=O)[C@H]1S[C@@H](n2cnc3c(NCc4ccccc4C)nc(Cl)nc32)[C@H](O)[C@@H]1O
Adenosine receptor A1
  Ki: 75.8 nM
Adenosine receptor A3
  Ki: 2.5 nM
Adenosine receptor A2a [3]
  Ki: 429 nM

## Cc1ccccc1CNc1nc(Cl)nc2c1ncn2[C@@H]1S[C@H](C(=O)N2CCC(Cc3ccccc3)CC2)[C@@H](O)[C@H]1O
Adenosine receptor A3
  Ki: 49200 nM
Adenosine receptor A2a [1]
  inhibition: 15%
[2]
  inhibition: 26%

## CNc1nc(Cl)nc2c1ncn2[C@@H]1S[C@H](C(=O)N2CCN(c3ccc(F)cc3)CC2)[C@@H](O)[C@H]1O
Adenosine receptor A3
  Ki: 2700 nM
Adenosine receptor A2a [1]
  inhibition: 34%
[2]
  inhibition: 28%

## O=C(NCc1cccc(C(F)(F)F)c1)[C@H]1S[C@@H](n2cnc3c(NCc4cccc(I)c4)nc(Cl)nc32)[C@H](O)[C@@H]1O
Adenosine receptor A3
  Ki: 354 nM
Adenosine receptor A2a [1]
  inhibition: 11%
[2]
  inhibition: 0%

## O=C([C@H]1S[C@@H](n2cnc3c(NCc4cccc(I)c4)nc(Cl)nc32)[C@H](O)[C@@H]1O)N1CCN(c2ccc(F)cc2)CC1
Adenosine receptor A3
  Ki: 1440 nM
Adenosine receptor A2a [1]
  inhibition: 12%
[2]
  inhibition: 24%

## CNc1nc(Cl)nc2c1ncn2[C@@H]1S[C@H](C(=O)NC2CC2)[C@@H](O)[C@H]1O
Adenosine receptor A1
  Ki: 47.8 nM
Adenosine receptor A3
  Ki: 2.82 nM
Adenosine receptor A2a [3]
  Ki: 2770 nM

## Cc1ccccc1CNc1nc(Cl)nc2c1ncn2[C@@H]1S[C@H](C(=O)N2CCOCC2)[C@@H](O)[C@H]1O
Adenosine receptor A3
  Ki: 7670 nM
Adenosine receptor A2a [1]
  inhibition: 17%
[2]
  inhibition: 4%

## CNc1nc(Cl)nc2c1ncn2[C@@H]1S[C@H](C(=O)NCCC(C)C)[C@@H](O)[C@H]1O
Adenosine receptor A1
  Ki: 4070 nM
Adenosine receptor A3
  Ki: 1.63 nM
Adenosine receptor A2a [1]
  inhibition: 14%

## O=C([C@H]1S[C@@H](n2cnc3c(NC4CC4)nc(Cl)nc32)[C@H](O)[C@@H]1O)N1CCC(Cc2ccccc2)CC1
Adenosine receptor A3
  Ki: 4020 nM
Adenosine receptor A2a [1]
  inhibition: 33%
[2]
  inhibition: 32%

## O=C(NC1CC1)[C@H]1S[C@@H](n2cnc3c(NC4CC4)nc(Cl)nc32)[C@H](O)[C@@H]1O
Adenosine receptor A1
  Ki: 4.6 nM
Adenosine receptor A3
  Ki: 5.56 nM
Adenosine receptor A2a [3]
  Ki: 325 nM

## CNC(=O)[C@H]1S[C@@H](n2cnc3c(NC4CC4)nc(Cl)nc32)[C@H](O)[C@@H]1O
Adenosine receptor A1
  Ki: 37.3 nM
Adenosine receptor A3
  Ki: 2.24 nM
Adenosine receptor A2a [3]
  Ki: 4890 nM

## CNc1nc(Cl)nc2c1ncn2[C@@H]1S[C@H](C(=O)N2CCC(Cc3ccccc3)CC2)[C@@H](O)[C@H]1O
Adenosine receptor A3
  Ki: 3500 nM
Adenosine receptor A2a [1]
  inhibition: 6%
[2]
  inhibition: 10%

## CCNC(=O)[C@H]1S[C@@H](n2cnc3c(NC4CC4)nc(Cl)nc32)[C@H](O)[C@@H]1O
Adenosine receptor A1
  Ki: 3.2 nM
Adenosine receptor A3
  Ki: 0.67 nM
Adenosine receptor A2a [3]
  Ki: 604 nM

## CC(C)CCNC(=O)[C@H]1S[C@@H](n2cnc3c(NCc4cccc(I)c4)nc(Cl)nc32)[C@H](O)[C@@H]1O
Adenosine receptor A3
  Ki: 41.9 nM
Adenosine receptor A2a [1]
  inhibition: 31%
[2]
  inhibition: 31%

## O=C(NC1CC1)[C@H]1S[C@@H](n2cnc3c(NCc4cccc(I)c4)nc(Cl)nc32)[C@H](O)[C@@H]1O
Adenosine receptor A1
  Ki: 92 nM
Adenosine receptor A3
  Ki: 2.96 nM
Adenosine receptor A2a [3]
  Ki: 326 nM

## CNC(=O)[C@H]1S[C@@H](n2cnc3c(NC4CCCC4)nc(Cl)nc32)[C@H](O)[C@@H]1O
Adenosine receptor A1
  Ki: 13.9 nM
Adenosine receptor A3
  Ki: 4.27 nM
Adenosine receptor A2a [3]
  Ki: 921 nM

## CNC(=O)[C@H]1S[C@@H](n2cnc3c(NCc4ccccc4C)nc(Cl)nc32)[C@H](O)[C@@H]1O
Adenosine receptor A1
  Ki: 507 nM
Adenosine receptor A3
  Ki: 2.18 nM
Adenosine receptor A2a [3]
  Ki: 1320 nM

## Cc1ccccc1CNc1nc(Cl)nc2c1ncn2[C@@H]1S[C@H](C(=O)NC2CC2)[C@@H](O)[C@H]1O
Adenosine receptor A1
  Ki: 76.7 nM
Adenosine receptor A3
  Ki: 27.8 nM
Adenosine receptor A2a [3]
  Ki: 202 nM

## CNc1nc(Cl)nc2c1ncn2[C@@H]1S[C@H](C(=O)N(C)C)[C@@H](O)[C@H]1O
Adenosine receptor A3
  Ki: 1500 nM
Adenosine receptor A2a [1]
  inhibition: 12%
[2]
  inhibition: 10%

## O=C(NCC1CC1)[C@H]1S[C@@H](n2cnc3c(NCc4cccc(I)c4)nc(Cl)nc32)[C@H](O)[C@@H]1O
Adenosine receptor A1
  Ki: 1720 nM
Adenosine receptor A3
  Ki: 3.64 nM
Adenosine receptor A2a [3]
  Ki: 2220 nM

## O=C(NCCC(c1ccccc1)c1ccccc1)[C@H]1S[C@@H](n2cnc3c(NCc4cccc(I)c4)nc(Cl)nc32)[C@H](O)[C@@H]1O
Adenosine receptor A3
  Ki: 343 nM
Adenosine receptor A2a [1]
  inhibition: 3%
[2]
  inhibition: 5%

## O=C([C@H]1S[C@@H](n2cnc3c(NCc4cccc(I)c4)nc(Cl)nc32)[C@H](O)[C@@H]1O)N1CCC(Cc2ccccc2)CC1
Adenosine receptor A3
  Ki: 878 nM
Adenosine receptor A2a [1]
  inhibition: 17%
[2]
  inhibition: 38%

## O=C([C@H]1S[C@@H](n2cnc3c(NC4CC4)nc(Cl)nc32)[C@H](O)[C@@H]1O)N1CCOCC1
Adenosine receptor A3
  Ki: 4440 nM
Adenosine receptor A2a [1]
  inhibition: 11%
[2]
  inhibition: 25%

## CNc1nc(Cl)nc2c1ncn2[C@@H]1S[C@H](C(=O)NCc2cccc(F)c2)[C@@H](O)[C@H]1O
Adenosine receptor A3
  Ki: 17.4 nM
Adenosine receptor A2a [1]
  inhibition: 41%
[2]
  inhibition: 67%

## CNc1nc(Cl)nc2c1ncn2[C@@H]1S[C@H](C(=O)NCCc2cccc(F)c2)[C@@H](O)[C@H]1O
Adenosine receptor A3
  Ki: 85.6 nM
Adenosine receptor A2a [1]
  inhibition: 30%
[2]
  inhibition: 15%

## CNc1nc(Cl)nc2c1ncn2[C@@H]1S[C@H](C(=O)NCC2CC2)[C@@H](O)[C@H]1O
Adenosine receptor A1
  Ki: 638 nM
Adenosine receptor A3
  Ki: 1.1 nM
Adenosine receptor A2a [1]
  inhibition: 44%

## O=C([C@H]1S[C@@H](n2cnc3c(NCc4cccc(I)c4)nc(Cl)nc32)[C@H](O)[C@@H]1O)N1CCOCC1
Adenosine receptor A3
  Ki: 510 nM
Adenosine receptor A2a [1]
  inhibition: 4%
[2]
  inhibition: 18%

## O=C(NC1CCC1)[C@H]1S[C@@H](n2cnc3c(NCc4cccc(I)c4)nc(Cl)nc32)[C@H](O)[C@@H]1O
Adenosine receptor A1
  Ki: 126 nM
Adenosine receptor A3
  Ki: 18.2 nM
Adenosine receptor A2a [3]
  Ki: 549 nM

## Cc1ccccc1CNc1nc(Cl)nc2c1ncn2[C@@H]1S[C@H](C(=O)NCC2CC2)[C@@H](O)[C@H]1O
Adenosine receptor A1
  Ki: 1980 nM
Adenosine receptor A3
  Ki: 29.7 nM
Adenosine receptor A2a [3]
  Ki: 3890 nM

## O=C(NCCc1ccccc1)[C@H]1S[C@@H](n2cnc3c(NCc4cccc(I)c4)nc(Cl)nc32)[C@H](O)[C@@H]1O
Adenosine receptor A3
  Ki: 433 nM
Adenosine receptor A2a [1]
  inhibition: 11%
[2]
  inhibition: 20%

## CNC(=O)[C@H]1S[C@@H](n2cnc3c(NC)nc(Cl)nc32)[C@H](O)[C@@H]1O
Adenosine receptor A2a [1]
  inhibition: 20%

## CNc1nc(Cl)nc2c1ncn2[C@@H]1S[C@H](C(=O)N2CCOCC2)[C@@H](O)[C@H]1O
Adenosine receptor A3
  Ki: 3870 nM
Adenosine receptor A2a [1]
  inhibition: 24%
[2]
  inhibition: 4%

## CCNC(=O)[C@H]1S[C@@H](n2cnc3c(NC4CCCC4)nc(Cl)nc32)[C@H](O)[C@@H]1O
Adenosine receptor A1
  Ki: 2 nM
Adenosine receptor A2a [3]
  Ki: 149 nM

## Cc1ccccc1CNc1nc(Cl)nc2c1ncn2[C@@H]1S[C@H](C(=O)N(C)C)[C@@H](O)[C@H]1O
Adenosine receptor A3
  Ki: 632 nM
Adenosine receptor A2a [1]
  inhibition: 22.5%
[2]
  inhibition: 0%
